Screening data from PubChem.
NTR1 ag – NTR1 (human) agonism; activation, % at 20 µM; NTR1-U2OS beta-arrestin-GFP spot imaging, agonist mode; P30989; hit rate 0.17% among 330,000;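 active means activation at or above 40% of the spot to cytoplasm intensity ratio, with at least 20 cells analyzed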;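 further: 0% = DMSO without peptide and 100% = 100 nM NTR1 peptide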
sPLA2-III inh – Inhibits HGIII-sPLA2 liposome hydrolysis, primary screen; AID 743126; Q9NZ20; inhibition, % at 12.2 µM; QFRET BODIPY PC-A2 liposome hydrolysis, fluorescence; hit rate 0.56% among 370,000;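 active means inhibition above mean plus 3 SD of compounds lying within the high and low control bounds, cut at about 19% in these data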;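 further: 0% = median of test compound wells and 100% = no enzyme DMSO wells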
Exocytosis inh – blocks lytic granule exocytosis. TALL-104 LAMP-1 surface exposure, flow cytometry; cells stimulated with thapsigargin and PMA. inhibition, % at 10 µM. hit rate 0.66% among 360,000;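 active means inhibition above about 55%, limit read from the data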
MC4R barr agon – activates human MC4R beta-arrestin recruitment | U2OS MC4R beta-arrestin complementation, luminescence; percent of melanotan II response, DMSO zero | activation, % at 8.9 µM | hit rate 0.98% among 360,000 | AID 540308;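 active means activation above a per-plate cutoff, the mean activation of sample wells on that plate plus 3 SD, cut at about 8% in these data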
Bfl-1 A1 inh – inhibitors of the anti-apoptotic protein A1, read as caspase activation. caspase activation, % (test concentration not listed). MEF A1-2A-BIM cells, Caspase-Glo 3/7 luminescence, 3 h; percent of clofoctol response, vehicle zero. hit rate 0.066% among 330,000;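 active means over half of replicate activation scores above 10%, or exactly half above 10 with the replicate mean above 10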
MC4R antag cAMP – blocks human MC4R cAMP signaling. P32245. MC4R-expressing cells, MTII-stimulated cAMP, LANCE TR-FRET. inhibition, % at 6.5 µM. hit rate 0.48% among 360,000. AID 540295;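 active means inhibition above its plate's cutoff, the mean of tested wells on that plate plus 3 SD, cut at about 29% in these data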;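 further: 0% = Melanotan II alone and 100% = Melanotan II plus saturating MCL0020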
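Material: U2OS-MC4R stable cell line | Reagent: Melanotan II challenge after compound preincubation | Doses: One concentration, 6.5 µM nominal | Incubation: 30-min compound preincubation, 1-h Melanotan II challenge, 1-h detection, room temperature | Signal: TR-FRET cAMP assay | Replicates: One well per compound, no replicates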
MC4R barr conf – human MC4R beta-arrestin agonism confirmation; shares compounds with MC4R barr agon; U2OS MC4R beta-arrestin recruitment, luminescence; scaled DMSO 0%, Melanotan II 100%; activation, % at 8.9 µM; hit rate 31% among 2,400; AID 602192;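 active means mean activation across replicates above the hit cutoff set in the earlier primary screen, cut at about 8% in these data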
MOR-DOR barr ag – counter-screen for MC4R agonists: agonists of mu-delta opioid heterodimer; shares compounds with MC4R barr agon; U2OS PathHunter beta-arrestin, beta-gal luminescence; percent of deltorphin B response, DMSO zero; activation, % at 9.2 µM; hit rate 5.8% among 2,400;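 active means mean activation across replicates exceeds the hit threshold derived in the earlier primary screen, cut at about 18% in these data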;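 further: 100% = deltorphin B at 0.9 µM final and 0% = DMSO alone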
Target sequence (P35372 whole entry, looked up): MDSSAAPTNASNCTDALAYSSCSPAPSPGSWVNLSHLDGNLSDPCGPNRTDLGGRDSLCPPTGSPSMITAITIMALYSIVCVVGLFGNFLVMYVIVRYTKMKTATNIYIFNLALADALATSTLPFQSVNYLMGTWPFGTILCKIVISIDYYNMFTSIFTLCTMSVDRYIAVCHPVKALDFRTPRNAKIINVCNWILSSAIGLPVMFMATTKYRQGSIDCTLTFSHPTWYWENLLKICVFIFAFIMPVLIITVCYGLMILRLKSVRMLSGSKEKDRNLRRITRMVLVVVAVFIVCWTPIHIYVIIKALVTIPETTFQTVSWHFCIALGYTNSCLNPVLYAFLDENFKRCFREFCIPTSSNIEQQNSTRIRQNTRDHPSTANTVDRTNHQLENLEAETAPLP
Target sequence (P41143 whole entry, looked up): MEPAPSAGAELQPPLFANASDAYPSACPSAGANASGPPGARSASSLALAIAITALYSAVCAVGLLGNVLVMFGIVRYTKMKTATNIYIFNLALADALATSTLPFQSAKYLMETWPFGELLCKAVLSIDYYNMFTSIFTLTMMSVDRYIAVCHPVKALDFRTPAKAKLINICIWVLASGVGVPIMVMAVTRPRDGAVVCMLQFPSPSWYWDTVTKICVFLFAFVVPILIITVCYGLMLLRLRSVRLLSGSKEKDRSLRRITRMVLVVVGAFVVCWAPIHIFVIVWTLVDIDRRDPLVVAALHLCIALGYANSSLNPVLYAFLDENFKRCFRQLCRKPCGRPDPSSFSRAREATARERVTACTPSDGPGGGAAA
Active calls of the source: *; x = not tested or not shown. Shown are actives, neighbours in structure and some others; about 2.5% of the full set was active somewhere.

SMILES	NTR1 ag	sPLA2-III inh	Exocytosis inh	MC4R barr agon	Bfl-1 A1 inh	MC4R antag cAMP	MC4R barr conf	MOR-DOR barr ag
COc1cc(/C=C/C(=O)/C=C(O)/C=C/c2ccc(O)c(OC)c2)ccc1O	7	-9	69*	12*	0	8	12*	6
O=C(Nc1ccc(Oc2ccccc2)cc1)C1CCCN(c2ncccn2)C1 (stereo unspecified)	5	9	-5	9.9*	0	4	0	3
O=S1(=O)N[C@H](Cc2ccccc2)COc2cccc(F)c21	x	8	x	x	x	x	x	x
COc1cc(-c2cc(NC=O)c3ncc(-c4ccc(C(C)=O)cc4)n3c2)ccc1O	x	-16	4	7	x	3	x	x
CCCCc1c(-c2ccccc2OC)ncn1Cc1ccc(F)c(F)c1	x	-9	x	x	x	x	x	x
Cc1cc(NS(=O)(=O)c2ccc(NC(=O)CSc3nnc(-c4ccccn4)n3Cc3ccco3)cc2)nc(C)n1	x	-8	x	x	x	x	x	x
Cc1ccc(C(=O)NC(=S)Nc2ccc(NC(=O)c3cccc(Cl)c3)cc2)cc1	15	10	1	12*	1	5	13*	8
O=C1CC(SC(=NCc2ccc3c(c2)OCO3)Nc2ccccc2)C(=O)N1c1ccccc1 (stereo unspecified)	2	-6	-5	21*	0	5	1	9
COc1ccc(C(CCNCc2ccc(OC(C)C)cc2)c2ccccc2OC)cc1 (stereo unspecified)	25	-5	29	13*	-2	9	15*	25*
CC(NCc1ccc(OCc2ccc(Cl)cc2)cc1)C(O)c1ccccc1 (stereo unspecified)	32	1	67*	16*	-1	9	26*	12
COC(=O)c1sccc1NC(=O)c1ccc(Cl)s1	0	x	-1	12*	-1	15	0	2
Cc1ccc2cc3c(NC(=O)c4ccco4)nn(CC(C)C)c3nc2c1	0	2	0	13*	0	7	-2	3
COc1ccc(C(CCOC(=O)Oc2ccccc2)c2cc(OC)cc(OC)c2)cc1 (stereo unspecified)	x	-17	x	x	x	x	x	x
O=C(c1cccs1)N1N=C(c2ccccc2)CC1c1ccccc1O (stereo unspecified)	22	-40	1	13*	0	-3	8	5
CCC(C)[C@H](NC(=O)NCc1ccc(F)cc1)C(=O)O (stereo partly specified)	0	-2	0	1	0	4	x	x
Oc1ccccc1-c1nc(NCc2ccccc2)c2ccccc2n1	11	-4	-11	12*	-1	2	8	5
CC(C)C(=O)N[C@H]1[C@H](O)CCC[C@]12C(=O)N(Cc1ccccc1)c1ccccc12	x	1	x	x	x	x	x	x
NC(Cc1ccc(F)cc1)c1csc(Nc2cc(Oc3ccccc3)ncn2)n1 (stereo unspecified)	x	10	11	13*	x	-3	14*	12
O=C(Nc1ccc2c(c1)Cc1ccccc1-2)c1ccccc1F	0	-4	-3	11*	-2	6	1	5
CCn1cnc2cc(NCc3ccc(OC)cc3)ccc21	0	3	-2	0	-1	-4	x	x
Cc1cccc2sc(NC(=O)C3CCCN(S(=O)(=O)c4cccc5nonc45)C3)nc12 (stereo unspecified)	4	-5	1	9.9*	2	6	3	7
COc1ccc([C@H]2C[C@@H](O)[C@H](n3cc(-c4ccc(F)cc4)nn3)CN2CC2CCCCC2)cc1	x	-4	1	14*	x	18	1	4
O=C(NNC(=O)c1cccc2ccccc12)c1ccc(Cl)cc1Cl	x	-18	-1	-1	x	-1	x	x
